Results: ChEMBL document CHEMBL1126988, “Quinolone antibacterials containing the new 7-[3-(1-aminoethyl)-1- pyrrolidinyl] side chain: the effects of the 1-aminoethyl moiety and its stereochemical configurations on potency and in vivo efficacy” (J Med Chem, 1993)
In brackets after ≈: the same amount, converted by molar mass.

Tests used:
Format in all cases: functional
Streptococcus pneumoniae = assay: Minimum inhibitory concentration was evaluated in vitro against Streptococcus pneumoniae SV-1
Outline: (§1)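 Standard microtitration broth assay against a panel of 10 Gram-positive and Gram-negative organisms. MIC read in µg/mL and averaged over multiple experiments.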

Providencia rettgeri = assay: Minimum inhibitory concentration was evaluated in vitro against Providencia rettgeri M1771; outline: as §1
Staphylococcus aureus [1] = assay: Minimum inhibitory concentration was evaluated in vitro against Staphylococcus aureus UC 76; outline: as §1
Staphylococcus aureus [2] = assay: Minimum inhibitory concentration was evaluated in vitro against Staphylococcus aureus H 228; outline: as §1
Klebsiella pneumoniae = assay: Minimum inhibitory concentration was evaluated in vitro against Klebsiella pneumoniae MGH2; outline: as §1
Streptococcus pyogenes [3] = assay: Minimum inhibitory concentration was evaluated in vitro against Streptococcus pyogenes C 203; outline: as §1
Pseudomonas aeruginosa = assay: Minimum inhibitory concentration was evaluated in vitro against Pseudomonas aeruginosa UI-18; outline: as §1
Escherichia coli = assay: Antibacterial activity in vitro against Escherichia coli Vogel; outline: as §1
Enterobacter cloacae = assay: Minimum inhibitory concentration in vitro against Enterobacter cloacae MA 2646
Enterococcus faecalis = assay: Minimum inhibitory concentration was evaluated in vitro against Enterococcus faecalis MGH-2; outline: as §1
Streptococcus pyogenes [4] = assay: Compounds were evaluated in vivo for antibacterial activity for mouse protection against Streptococcus pyogenes C 203 after oral administration; conditions: for ED50: Streptococcus pyogenes, C 203, po, read-out: PD50
Streptococcus pyogenes [5] = assay: Antibacterial activity measured as mouse protection against Streptococcus pyogenes C 203 after subcutaneous administration; conditions: for ED50: Streptococcus pyogenes, C 203, sc, read-out: PD50
[6] = Streptococcus pneumoniae, read-out: MIC
[7] = Providencia rettgeri, read-out: MIC
[8] = Staphylococcus aureus, read-out: MIC
[9] = Klebsiella pneumoniae, read-out: MIC
[10] = Streptococcus pyogenes, read-out: MIC
[11] = Pseudomonas aeruginosa, read-out: MIC
[12] = Escherichia coli, read-out: MIC
[13] = Enterobacter cloacae, read-out: MIC
[14] = Enterococcus faecalis, read-out: MIC

Row | SMILES | MIC (Streptococcus pneumoniae; [6]) [µg/mL] | MIC (Providencia rettgeri; [7]) [µg/mL] | MIC (Staphylococcus aureus [1]; [8]) [µg/mL] | MIC (Staphylococcus aureus [2]; [8]) [µg/mL] | MIC (Klebsiella pneumoniae; [9]) [µg/mL] | MIC (Streptococcus pyogenes [3]; [10]) [µg/mL] | MIC (Pseudomonas aeruginosa; [11]) [µg/mL] | MIC (Escherichia coli; [12]) [µg/mL] | MIC (Enterobacter cloacae; [13]) [µg/mL] | MIC (Enterococcus faecalis; [14]) [µg/mL] | ED50 (Streptococcus pyogenes [4]) [mg/kg] | ED50 (Streptococcus pyogenes [5]) [mg/kg] | other results
1 | CN[C@@H](C)[C@H]1CCN(c2c(F)c(N)c3c(=O)c(C(=O)O)cn(C4CC4)c3c2F)C1 | 0.8 (≈ 1.97 µM) | 1.6 (≈ 3.94 µM) | 0.4 (≈ 0.984 µM) | 0.8 (≈ 1.97 µM) | 0.8 (≈ 1.97 µM) | 1.6 (≈ 3.94 µM) | 3.1 (≈ 7.63 µM) | 0.4 (≈ 0.984 µM) | 0.4 (≈ 0.984 µM) | 1.6 (≈ 3.94 µM) |  |  | 
2 | CCN[C@H](C)[C@@H]1CCN(c2c(F)cc3c(=O)c(C(=O)O)cn(C4CC4)c3c2C(F)(F)F)C1 | 0.05 (≈ 0.11 µM) | 3.1 (≈ 6.81 µM) | 0.05 (≈ 0.11 µM) | 0.05 (≈ 0.11 µM) | 1.6 (≈ 3.51 µM) | 0.1 (≈ 0.22 µM) | 6.3 (≈ 13.8 µM) | 0.8 (≈ 1.76 µM) | 1.6 (≈ 3.51 µM) | 0.1 (≈ 0.22 µM) | 2 | 0.8 | 
3 | CCN[C@H](C)[C@@H]1CCN(c2cc3c(cc2F)c(=O)c(C(=O)O)cn3C2CC2)C1 | 0.05 (≈ 0.129 µM) | 0.8 (≈ 2.06 µM) | 0.025 (≈ 0.0645 µM) | 0.1 (≈ 0.258 µM) | 0.4 (≈ 1.03 µM) | 0.05 (≈ 0.129 µM) | 6.3 (≈ 16.3 µM) | 0.2 (≈ 0.516 µM) | 0.2 (≈ 0.516 µM) | 0.1 (≈ 0.258 µM) |  |  | 
4 | NCC1CCN(c2nc3c(cc2F)c(=O)c(C(=O)O)cn3-c2ccc(F)cc2F)C1 (stereo unspecified) | 0.025 (≈ 0.0598 µM) | 0.2 (≈ 0.478 µM) | 0.013 (≈ 0.0311 µM) | 0.05 (≈ 0.12 µM) | 0.1 (≈ 0.239 µM) | 0.025 (≈ 0.0598 µM) | 0.4 (≈ 0.956 µM) | 0.05 (≈ 0.12 µM) | 0.05 (≈ 0.12 µM) | 0.025 (≈ 0.0598 µM) | 10 | 1 | 
5 | CN[C@@H](C)[C@H]1CCN(c2nc3c(cc2F)c(=O)c(C(=O)O)cn3C2CC2)C1 | 0.4 (≈ 1.07 µM) | 0.8 (≈ 2.14 µM) | 0.2 (≈ 0.534 µM) | 0.8 (≈ 2.14 µM) | 0.4 (≈ 1.07 µM) | 0.4 (≈ 1.07 µM) | 3.1 (≈ 8.28 µM) | 0.2 (≈ 0.534 µM) | 0.4 (≈ 1.07 µM) | 0.8 (≈ 2.14 µM) | 23 | 15 | 
6 | CCN[C@H](C)[C@@H]1CCN(c2c(F)cc3c(=O)c(C(=O)O)cn(C4CC4)c3c2OC)C1 | 0.003 (≈ 0.00719 µM) | 0.8 (≈ 1.92 µM) | 0.003 (≈ 0.00719 µM) | 0.013 (≈ 0.0311 µM) | 0.4 (≈ 0.958 µM) | 0.003 (≈ 0.00719 µM) | 3.1 (≈ 7.43 µM) | 0.2 (≈ 0.479 µM) | 0.2 (≈ 0.479 µM) | 0.013 (≈ 0.0311 µM) | 3 |  | 
7 | CN[C@H](C)[C@H]1CCN(c2c(F)c(N)c3c(=O)c(C(=O)O)cn(C4CC4)c3c2F)C1 |  |  |  |  |  |  |  |  |  |  |  |  | MIC (Streptococcus pneumoniae): 0.2 µg/mL (≈ 0.492 µM); MIC (Providencia rettgeri): 0.8 µg/mL (≈ 1.97 µM); MIC (Staphylococcus aureus [1]): 0.05 µg/mL (≈ 0.123 µM); MIC (Staphylococcus aureus [2]): 0.1 µg/mL (≈ 0.246 µM); PD50 (Streptococcus pyogenes [4]): 13 mg/kg; MIC (Klebsiella pneumoniae): 0.8 µg/mL (≈ 1.97 µM); MIC (Streptococcus pyogenes [3]): 0.2 µg/mL (≈ 0.492 µM); MIC (Pseudomonas aeruginosa): 3.1 µg/mL (≈ 7.63 µM); MIC (Escherichia coli): 0.2 µg/mL (≈ 0.492 µM); PD50 (Streptococcus pyogenes [5]): 13 mg/kg; MIC (Enterobacter cloacae): 0.2 µg/mL (≈ 0.492 µM); MIC (Enterococcus faecalis): 0.2 µg/mL (≈ 0.492 µM)
8 | CCN[C@@H](C)[C@H]1CCN(c2cc3c(cc2F)c(=O)c(C(=O)O)cn3C2CC2)C1 | 0.4 (≈ 1.03 µM) | 1.6 (≈ 4.13 µM) | 0.4 (≈ 1.03 µM) | 0.8 (≈ 2.06 µM) | 0.8 (≈ 2.06 µM) | 0.4 (≈ 1.03 µM) | 12.5 (≈ 32.3 µM) | 0.4 (≈ 1.03 µM) | 0.4 (≈ 1.03 µM) | 0.8 (≈ 2.06 µM) |  |  | 
9 | C[C@@H](N)[C@@H]1CCN(c2nc3c(cc2F)c(=O)c(C(=O)O)cn3-c2ccc(F)cc2F)C1 | 0.1 (≈ 0.231 µM) | 0.4 (≈ 0.925 µM) | 0.025 (≈ 0.0578 µM) | 0.1 (≈ 0.231 µM) | 0.2 (≈ 0.463 µM) | 0.05 (≈ 0.116 µM) | 1.6 (≈ 3.7 µM) | 0.1 (≈ 0.231 µM) | 0.1 (≈ 0.231 µM) | 0.1 (≈ 0.231 µM) |  |  | 
10 | COc1c(N2CCC(CN)C2)c(F)cc2c(=O)c(C(=O)O)cn(C3CC3)c12 (stereo unspecified) | 0.003 (≈ 0.00799 µM) | 0.1 (≈ 0.266 µM) | 0.003 (≈ 0.00799 µM) | 0.025 (≈ 0.0666 µM) | 0.1 (≈ 0.266 µM) | 0.003 (≈ 0.00799 µM) | 0.8 (≈ 2.13 µM) | 0.05 (≈ 0.133 µM) | 0.05 (≈ 0.133 µM) | 0.013 (≈ 0.0346 µM) | 11 | 0.6 | 
11 | CCN[C@H](C)[C@H]1CCN(c2cc3c(cc2F)c(=O)c(C(=O)O)cn3C2CC2)C1 (mixture of isomers; form 1) |  |  |  |  |  |  |  |  |  |  |  |  | MIC (Streptococcus pneumoniae): 0.2 µg/mL; MIC (Providencia rettgeri): 1.6 µg/mL; MIC (Staphylococcus aureus [1]): 0.2 µg/mL; MIC (Staphylococcus aureus [2]): 0.4 µg/mL; MIC (Klebsiella pneumoniae): 0.8 µg/mL; MIC (Streptococcus pyogenes [3]): 0.2 µg/mL; MIC (Pseudomonas aeruginosa): 6.3 µg/mL; MIC (Escherichia coli): 0.4 µg/mL; MIC (Enterobacter cloacae): 0.4 µg/mL; MIC (Enterococcus faecalis): 0.4 µg/mL
